According to ChEMBL document CHEMBL1156914, “Novel inhibitors of dengue virus methyltransferase: discovery by in vitro-driven virtual screening on a desktop computer grid” (J Med Chem, 2010):
pEC50, pIC50: −log10 of the molar value.

Key:
[1] = Cytotoxicity against human A549 cells after 48 hrs; assay type: cell-based
dengue virus type 2 = assay: Antiviral activity against Dengue virus type 2 infected in human A549 cells assessed as decrease in viral E protein production by cell-based flavivirus immunodetection assay; assay type: functional, organism-based
Genome polyprotein [2] = target: T1, Genome polyprotein (dengue virus type 2, UniProt P12823); assay: Inhibition of Dengue virus type 2 NS5 RNA methyltransferase SAM site
Genome polyprotein [3] = target: T1, Genome polyprotein; assay: Inhibition of Dengue virus type 2 NS5 RNA methyltransferase SAM site with 0.1 % TX100
Genome polyprotein [4] = target: T1, Genome polyprotein; assay: Inhibition of Dengue virus type 2 NS5 RNA methyltransferase RNA site with 0.1 % TX100
Method in brief: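 Detergent-sensitivity variant of the SPA methyl-transfer assay: 0.1% Triton X-100 added to the reaction mix. Otherwise 25 nM DENV2 MTase, 40 nM biotinylated RNA, 20 min room-temperature preincubation, 0.56 μM [3H]AdoMet. Counts read after bead stop. Duplicate wells.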

Genome polyprotein [5] = target: T1, Genome polyprotein; assay: Inhibition of Dengue virus type 2 NS5 RNA methyltransferase RNA site
Genome polyprotein [6] = target: T1, Genome polyprotein; assay: Inhibition of Dengue virus type 2 NS5 RNA methyltransferase by spin-down assay
Genome polyprotein [7] = target: T1, Genome polyprotein; assay: Inhibition of Dengue virus type 2 NS5 RNA methyltransferase at 80 nM enzyme concentration
Genome polyprotein [8] = target: T1, Genome polyprotein; assay: Inhibition of Dengue virus type 2 NS5 RNA methyltransferase at 8 nM enzyme concentration

T1 sequence (P12823 2489-3388 limits assumed): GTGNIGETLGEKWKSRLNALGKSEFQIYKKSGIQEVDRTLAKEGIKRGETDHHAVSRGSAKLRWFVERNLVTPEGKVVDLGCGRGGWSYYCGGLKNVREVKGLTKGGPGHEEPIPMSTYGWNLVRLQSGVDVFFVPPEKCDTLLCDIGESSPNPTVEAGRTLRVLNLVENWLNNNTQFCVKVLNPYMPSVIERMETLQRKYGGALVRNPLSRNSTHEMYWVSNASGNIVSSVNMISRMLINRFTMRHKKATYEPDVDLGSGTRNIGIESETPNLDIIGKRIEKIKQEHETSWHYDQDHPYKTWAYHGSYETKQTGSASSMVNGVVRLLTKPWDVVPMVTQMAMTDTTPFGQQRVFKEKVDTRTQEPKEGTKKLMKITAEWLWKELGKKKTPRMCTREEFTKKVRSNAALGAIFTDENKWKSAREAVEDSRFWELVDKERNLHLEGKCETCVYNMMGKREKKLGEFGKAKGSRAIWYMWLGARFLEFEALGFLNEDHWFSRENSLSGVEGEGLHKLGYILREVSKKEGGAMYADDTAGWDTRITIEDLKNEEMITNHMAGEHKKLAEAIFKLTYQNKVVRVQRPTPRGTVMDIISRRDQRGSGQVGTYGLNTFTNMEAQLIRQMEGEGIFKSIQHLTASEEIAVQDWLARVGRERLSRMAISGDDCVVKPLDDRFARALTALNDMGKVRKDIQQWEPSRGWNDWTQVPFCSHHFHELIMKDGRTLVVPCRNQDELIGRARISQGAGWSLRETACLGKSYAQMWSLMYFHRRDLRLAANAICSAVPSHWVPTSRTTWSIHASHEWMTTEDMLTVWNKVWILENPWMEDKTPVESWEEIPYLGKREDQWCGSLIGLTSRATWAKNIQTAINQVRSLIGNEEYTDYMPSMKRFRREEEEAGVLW

SMILES	pIC50 (Genome polyprotein [2])	pIC50 (Genome polyprotein [3])	pIC50 (Genome polyprotein [4])	pIC50 (Genome polyprotein [5])	further results
O=C(O)c1cnc2c([N+](=O)[O-])cccc2c1O	4.84	4.84	–	–	CC50 at 48 h [1]: > 100 µM; pEC50 (dengue virus type 2): < 4.00
O=C(O)c1ccc(S(=O)(=O)c2ccc(C(=O)O)cc2)cc1	4.52	< 4.00	–	–	–
NC(=O)C1=CN(Cc2ccccc2)C=CC1	4.60	< 4.00	–	–	–
Cc1cc(C(=O)CSc2nc(N)cc(=O)[nH]2)c(C)n1Cc1ccc2c(c1)OCO2	4.79	< 4.00	–	–	–
Cc1ccccc1COc1ccc(C(=O)[C@@H]2C(=O)C(=O)N(Cc3ccncc3)[C@H]2c2cccc(O)c2)cc1	5.02	< 4.00	–	–	–
O=C(O)CCC(=O)N1NC(c2c(O)nc3ccc(Cl)cc3c2-c2ccccc2)=C[C@@H]1c1ccc(Br)cc1	–	–	4.35	5.35	CC50 at 48 h [1]: > 100 µM; pEC50 (dengue virus type 2): < 4.00
COc1ccc(/C=C2/CN(CCCC(=O)O)C(=O)C2=O)cc1	5.06	5.35	–	–	CC50 at 48 h [1]: > 100 µM; pIC50 (Genome polyprotein [6]): 4.98; pEC50 (dengue virus type 2): < 4.00
O=S(=O)(O)c1cccc(NNc2ccc(Nc3ccccc3)cc2)c1	–	–	5.15	5.12	pIC50 (Genome polyprotein [7]): 4.99; CC50 at 48 h [1]: > 100 µM; pIC50 (Genome polyprotein [6]): 4.97; pIC50 (Genome polyprotein [8]): 5.12; pEC50 (dengue virus type 2): < 4.00
Cc1c(CC(=O)N[C@@H](Cc2c[nH]c3ccc(O)cc23)C(=O)O)c(=O)oc2cc3occ(C(C)(C)C)c3cc12	–	–	< 4.00	4.92	–
O=C1NC(=O)/C(=C\c2ccc(O)cc2)N1	4.56	< 4.00	–	–	–
O=S(=O)(Nc1ccccc1)c1cc(S(=O)(=O)Nc2ccccc2)c2cc(O)ccc2c1	4.68	< 4.00	–	–	–
O=C(O)COc1ccc(Br)cc1/C=C1\CC/C(=C\c2cc(Br)ccc2OCC(=O)O)C1=O	–	–	4.71	5.55	CC50 at 48 h [1]: > 100 µM; pEC50 (dengue virus type 2): < 4.00
O=C(c1cccc([N+](=O)[O-])c1)c1no[n+]([O-])c1C(=O)c1cccc([N+](=O)[O-])c1	4.50	< 4.00	–	–	–
O=C1C(=O)N(Cc2cccnc2)[C@H](c2cccc(Oc3ccccc3)c2)/C1=C(/O)c1ccco1	4.89	< 4.00	–	–	–
Cc1ccc(Cl)cc1NS(=O)(=O)c1ccc(NS(=O)(=O)c2ccc3ccccc3c2)cc1	–	–	4.19	5.03	CC50 at 48 h [1]: 22.7 µM; pEC50 (dengue virus type 2): 4.92
N#Cc1c(NC(=O)c2cccc(S(=O)(=O)Nc3ccc(C(=O)O)cc3)c2)sc2c1CCCC2	–	–	< 4.00	4.75	–
COc1ccc(CN(CC[C@@H](c2ccccc2)c2ccco2)C(=O)c2ccoc2)cc1	5.54	< 4.60	–	–	–
COc1cc(NS(=O)(=O)c2ccc(NC(=O)/C=C/c3cccc4ccccc34)cc2)nc(OC)n1	–	–	< 4.00	5.17	–
Cc1cc(O)c2c(c1)C(=O)c1cc(O)cc(O)c1C2=O [EMODIN]	4.77	4.10	–	–	CC50 at 48 h [1]: 30.7 µM; pEC50 (dengue virus type 2): 4.96

Further lines, with some results ahead:

pIC50 (Genome polyprotein [2])	pIC50 (Genome polyprotein [3])	pIC50 (Genome polyprotein [4])	pIC50 (Genome polyprotein [5])	SMILES	further results
5.37	< 4.60	–	–	O=C(CCCCC(=O)N/N=C/c1ccc(O)cc1O)N/N=C/c1ccc(O)cc1O	–
–	–	< 4.00	4.91	O=C(O)COc1ccccc1/C=N\NC(=O)Cc1csc(Nc2cccc(C(F)(F)F)c2)n1	–
4.54	< 4.00	–	–	O=C(Cn1ccc(=O)[nH]c1=O)Nc1ccc(O)c([N+](=O)[O-])c1	–
–	–	< 4.00	4.69	Cc1cc(/C=N\NC(=O)Nc2ccccc2)c(C)n1-c1cc(C(=O)O)cc(C(=O)O)c1	–
–	–	< 4.00	4.43	Cc1ccc(C23CC4CC(CC(C(=O)Nc5cccc(C(=O)O)c5)(C4)C2)C3)cc1	–
–	–	< 4.00	5.10	O=C(O)c1cccc(NC(=O)c2ccc(CSc3ccc(Br)cc3)cc2)c1	–
–	–	< 4.00	4.95	COc1cc(/C=C2/NC(=O)N(Cc3ccc(Cl)cc3Cl)C2=O)ccc1O[C@H](C)C(=O)O	–
–	–	5.31	5.32	O=C(O)c1ccccc1/C=N/NC(=O)c1cc(-c2ccco2)nc2ccccc12	CC50 at 48 h [1]: > 100 µM; pIC50 (Genome polyprotein [6]): 5.36; pEC50 (dengue virus type 2): < 4.00
–	–	4.06	4.87	CCN(CC)c1ccc(/C=N\Nc2ccc(Cl)c(C(=O)O)c2)c(O)c1	CC50 at 48 h [1]: 75.1 µM; pEC50 (dengue virus type 2): 4.30
–	–	< 4.00	5.15	CCOc1cc(/C=C2\C(=O)N(c3ccc4ccccc4c3)N=C2C)ccc1OCCC(=O)O	–
–	–	< 4.00	5.06	O=C(N/N=C\c1ccccc1C(=O)O)c1ccc(COc2ccc3ccccc3c2)cc1	–
–	–	< 4.00	4.84	O=C(O)c1ccccc1C(=O)Nc1nc(-c2ccc3ccccc3c2)cs1	–
5.01	< 4.00	–	–	Cc1ccc(C)c(C(=O)C2=C(O)C(=O)N(CCc3ccccc3)[C@@H]2c2ccc(O)cc2)c1	–
–	–	< 4.00	4.88	COc1cc(CNc2ccc(C(=O)O)cc2)ccc1OCc1ccccc1Cl	–
4.56	< 4.00	–	–	COc1ccc2c(c1)C(CC(=O)O)CN2Cc1ccccc1 (stereo unspecified)	–
